# Reference: ChEMBL document CHEMBL2157910, “Structure-activity relationship studies of 4-benzyl-1H-pyrazol-3-yl β-d-glucopyranoside derivatives as potent and selective sodium glucose co-transporter 1 (SGLT1) inhibitors with therapeutic activity on postprandial hyperglycemia” (Bioorg Med Chem, 2012)
# The source made the active and inactive calls. The rule behind the calls is not given here.
# How the values were obtained:
# [1] = target: T1, Sodium/glucose cotransporter 1 (Rattus norvegicus, UniProt P53790); experiment: Inhibition of rat SGLT1 expressed in COS7 cells assessed as reduction of [14C]-AMG uptake; type: cell-based, COS-7
# T1 sequence (P53790 whole entry): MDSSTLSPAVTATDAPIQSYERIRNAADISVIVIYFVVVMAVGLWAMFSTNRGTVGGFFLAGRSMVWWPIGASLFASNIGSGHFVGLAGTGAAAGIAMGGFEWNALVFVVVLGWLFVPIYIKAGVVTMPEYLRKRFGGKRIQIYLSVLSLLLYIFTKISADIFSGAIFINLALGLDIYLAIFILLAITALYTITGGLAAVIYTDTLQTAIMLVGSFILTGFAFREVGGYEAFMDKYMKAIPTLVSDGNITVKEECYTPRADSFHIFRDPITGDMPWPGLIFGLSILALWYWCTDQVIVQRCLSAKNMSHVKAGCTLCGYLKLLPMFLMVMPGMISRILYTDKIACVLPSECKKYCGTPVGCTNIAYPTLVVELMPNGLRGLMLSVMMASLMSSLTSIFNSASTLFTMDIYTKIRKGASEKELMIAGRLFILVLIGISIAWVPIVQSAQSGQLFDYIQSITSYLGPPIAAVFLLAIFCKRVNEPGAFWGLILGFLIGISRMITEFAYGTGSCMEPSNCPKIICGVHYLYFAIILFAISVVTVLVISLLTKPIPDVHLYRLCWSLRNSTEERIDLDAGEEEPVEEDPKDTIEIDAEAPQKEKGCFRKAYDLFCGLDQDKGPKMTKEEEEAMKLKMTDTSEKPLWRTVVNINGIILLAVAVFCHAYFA
# [2] = target: T2, Sodium/glucose cotransporter 2 (Homo sapiens, UniProt P31639); experiment: Inhibition of human SGLT2 expressed in COS7 cells assessed as reduction of [14C]-AMG uptake; type: cell-based, COS-7
# T2 sequence (P31639 whole entry): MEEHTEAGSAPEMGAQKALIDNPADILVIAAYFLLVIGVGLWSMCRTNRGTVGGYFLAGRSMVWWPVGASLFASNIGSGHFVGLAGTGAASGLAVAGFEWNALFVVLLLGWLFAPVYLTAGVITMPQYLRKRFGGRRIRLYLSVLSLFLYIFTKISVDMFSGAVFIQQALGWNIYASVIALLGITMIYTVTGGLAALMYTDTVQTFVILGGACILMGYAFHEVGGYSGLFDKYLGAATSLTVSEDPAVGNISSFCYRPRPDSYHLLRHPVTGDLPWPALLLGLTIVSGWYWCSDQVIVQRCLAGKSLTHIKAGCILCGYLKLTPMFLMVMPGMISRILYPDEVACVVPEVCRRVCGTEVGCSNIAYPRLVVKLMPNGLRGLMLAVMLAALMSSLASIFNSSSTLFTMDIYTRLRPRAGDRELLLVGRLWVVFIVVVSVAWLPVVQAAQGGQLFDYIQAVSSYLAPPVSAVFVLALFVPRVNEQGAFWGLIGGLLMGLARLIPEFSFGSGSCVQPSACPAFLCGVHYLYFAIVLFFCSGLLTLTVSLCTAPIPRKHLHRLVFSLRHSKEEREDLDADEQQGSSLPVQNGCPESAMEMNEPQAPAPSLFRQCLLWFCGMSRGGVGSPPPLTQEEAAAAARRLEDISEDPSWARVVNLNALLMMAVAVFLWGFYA
# [3] = target: T3, Sodium/glucose cotransporter 2 (Rattus norvegicus, UniProt P53792); experiment: Inhibition of rat SGLT2 expressed in COS7 cells assessed as reduction of [14C]-AMG uptake; type: cell-based, COS-7
# T3 sequence (P53792 whole entry): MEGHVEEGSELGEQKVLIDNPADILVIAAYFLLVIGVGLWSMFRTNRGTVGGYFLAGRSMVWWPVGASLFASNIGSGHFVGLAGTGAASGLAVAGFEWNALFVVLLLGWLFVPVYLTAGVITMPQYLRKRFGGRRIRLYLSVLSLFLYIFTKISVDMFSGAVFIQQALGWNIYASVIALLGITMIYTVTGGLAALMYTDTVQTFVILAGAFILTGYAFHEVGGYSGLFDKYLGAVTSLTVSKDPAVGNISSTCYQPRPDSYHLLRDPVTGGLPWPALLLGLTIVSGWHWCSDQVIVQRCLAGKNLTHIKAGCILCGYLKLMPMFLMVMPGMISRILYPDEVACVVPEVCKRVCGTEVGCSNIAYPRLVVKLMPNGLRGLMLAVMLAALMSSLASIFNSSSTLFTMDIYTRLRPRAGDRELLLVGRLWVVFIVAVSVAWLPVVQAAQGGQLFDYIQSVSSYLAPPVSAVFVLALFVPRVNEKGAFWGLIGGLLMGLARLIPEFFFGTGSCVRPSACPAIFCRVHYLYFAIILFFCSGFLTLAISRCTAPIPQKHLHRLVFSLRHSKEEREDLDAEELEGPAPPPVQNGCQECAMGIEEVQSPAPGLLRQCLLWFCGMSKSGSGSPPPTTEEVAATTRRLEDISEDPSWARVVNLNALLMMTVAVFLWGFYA
# [4] = test system: Rattus norvegicus; experiment: Antihyperglycemic activity in po dosed Wistar rat streptozotocin-nicotinamide-induced diabetic model assessed as reduction of plasma glucose level after 1 hr by oral mixed carbohydrate tolerance test; type: functional, organism-based
# Procedure, shortened: (§1)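 Male Wistar rats (8 weeks) given nicotinamide 230 mg/kg i.p., then streptozotocin 85 mg/kg i.v. 15 min later; after 1 week, rats above 250 mg/dL plasma glucose at 1 h in a 2 g/kg glucose tolerance test were used. Overnight-fasted rats were dosed orally in 0.5% CMC, then immediately loaded with 2 g/kg starch/sucrose/lactose (6:3:1). Plasma glucose by glucose oxidase; n = 7; Dunnett's test versus vehicle.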
# [5] = Metabolic stability of the compound in rat intestinal microsomes assessed as compound remaining at 50 uM after 60 mins; type: ADME, Intestine; details: for remaining at 1 h, 50 µM: intestinal microsomes, read-out: Stability; for Stability: microsomes, 1 h, 50 µM
# Procedure, shortened: (§2)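 50 µM final compound incubated at 37 °C with 0.8 mg/mL rat intestinal microsomes, 1 mg/mL NADPH, 50 mM ammonium acetate (pH 5.0) and 10 mM MgCl2. Levels measured by LC–MS at 0, 30 and 60 min; reported as % remaining relative to 0 min.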
# [6] = Solubility of the compound in distilled water; type: physicochemical
# Procedure, shortened: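 Solubility measured in distilled water, with filtrate concentration quantified by HPLC.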
# [7] = test system: Rattus norvegicus; experiment: Toxicity in Wistar rat streptozotocin-nicotinamide-induced diabetic model assessed as soft feces at 1 to 10 mg/kg, po; type: organism-based; design: dose 1-10 mg/kg, route oral; details: in vivo
# [8] = test system: Rattus norvegicus; experiment: Toxicity in Wistar rat assessed as overnight urinary glucose excretion at 10 mg/kg, po; type: organism-based, Urine; design: dose 10 mg/kg, route oral; details: in vivo
# Procedure, shortened: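 Male Wistar rats (8 weeks) in metabolic cages, fasted 08:00 to next morning. At 16:00 they received 10 mg/kg orally in 0.5% CMC or vehicle, and urine was collected until 08:00. Urine glucose by glucose oxidase; n = 5; F-test then Student's t or Welch's test versus vehicle.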
# [9] = Metabolic stability of the compound in rat intestinal microsomes assessed as compound remaining at 50 uM after 30 mins; type: ADME, Intestine; details: for remaining at 0.5 h, 50 µM: intestinal microsomes, read-out: Stability; for Stability: microsomes, 0.5 h, 50 µM; procedure, shortened: as §2
# [10] = test system: Rattus norvegicus; experiment: Toxicity in Wistar rat streptozotocin-nicotinamide-induced diabetic model assessed as diarrhea at 1 to 10 mg/kg, po; type: organism-based; design: dose 1-10 mg/kg, route oral; details: in vivo
# [11] = test system: Rattus norvegicus; experiment: Antihyperglycemic activity in Wistar rat streptozotocin-nicotinamide-induced diabetic model assessed as reduction of plasma glucose level at 1 mg/kg, po after 1 hr by oral mixed carbohydrate tolerance test; type: functional, organism-based; design: dose 1 mg/kg; procedure, shortened: as §1
Structure (SMILES),IC50 [2] [µM],also measured
Cc1cc(O)ccc1Cc1c(C(C)C)n[nH]c1O[C@@H]1O[C@H](CO)[C@@H](O)[C@H](O)[C@H]1O,6.89,IC50 [1]: 183 nM; IC50 [3]: 4.37 µM
CCc1[nH]nc(O[C@@H]2O[C@H](CO)[C@@H](O)[C@H](O)[C@H]2O)c1Cc1ccccc1OCc1ccccc1,13.9,–
CCOC(=O)OC[C@H]1O[C@@H](Oc2ccccc2Cc2ccc(OC)cc2)[C@H](O)[C@@H](O)[C@@H]1O [SERGLIFLOZIN ETABONATE],–,Activity [8]: 53.3 mg
Cc1cc(O)ccc1Cc1c(O[C@@H]2O[C@H](CO)[C@@H](O)[C@H](O)[C@H]2O)n[nH]c1C(C)C,–,Activity [4]: Dose-dependent effect
OC[C@H]1O[C@@H](Oc2n[nH]c(C3CC3)c2Cc2ccccc2OCc2ccccc2)[C@H](O)[C@@H](O)[C@@H]1O,156,–
Cc1[nH]nc(O[C@@H]2O[C@H](CO)[C@@H](O)[C@H](O)[C@H]2O)c1Cc1ccccc1OCc1ccccc1,5.01,–
OC[C@H]1O[C@@H](Oc2[nH]nc(C(F)(F)F)c2Cc2cccc(OCc3ccccc3)c2)[C@H](O)[C@@H](O)[C@@H]1O,5.68,–
O=C(CCc1ccc(O)cc1)c1c(O)cc(O)cc1O[C@@H]1O[C@H](CO)[C@@H](O)[C@H](O)[C@H]1O [PHLORIZIN],–,Stability [5]: Unstable; Stability [9]: Unstable; IC50 [3]: 0.096 µM; Activity [11]: inactive
OC[C@H]1O[C@@H](Oc2n[nH]c(C(F)(F)F)c2Cc2ccccc2O)[C@H](O)[C@@H](O)[C@@H]1O,14.9,–
CC(C)(C)c1[nH]nc(O[C@@H]2O[C@H](CO)[C@@H](O)[C@H](O)[C@H]2O)c1Cc1ccccc1OCc1ccccc1,64.7,–
OC[C@H]1O[C@@H](Oc2n[nH]c(C(F)(F)F)c2Cc2ccccc2)[C@H](O)[C@@H](O)[C@@H]1O,0.342,–
OC[C@H]1O[C@@H](Oc2n[nH]c(C(F)(F)F)c2Cc2ccccc2OCc2ccccc2)[C@H](O)[C@@H](O)[C@@H]1O,14,IC50 [1]: 227 nM; Stability [5]: Unstable; Stability [9]: Unstable; IC50 [3]: 40.8 µM
CC(C)c1n[nH]c(O[C@@H]2O[C@H](CO)[C@@H](O)[C@H](O)[C@H]2O)c1Cc1ccccc1F,1.39,–
CC(C)c1n[nH]c(O[C@@H]2O[C@H](CO)[C@@H](O)[C@H](O)[C@H]2O)c1Cc1ccccc1C(F)(F)F,60.5,–
OC[C@H]1O[C@@H](Oc2[nH]nc(C(F)(F)F)c2Cc2cccc(O)c2)[C@H](O)[C@@H](O)[C@@H]1O,2.79,–
OC[C@H]1O[C@@H](Oc2n[nH]c(C(F)(F)F)c2Cc2ccc(OCc3ccccc3)cc2)[C@H](O)[C@@H](O)[C@@H]1O,0.007,–
Cc1ccccc1Cc1c(C(C)C)n[nH]c1O[C@@H]1O[C@H](CO)[C@@H](O)[C@H](O)[C@H]1O,18.5,–

# Further lines, with some results ahead:
IC50 [2] [µM],Structure (SMILES),also measured
0.068,CCc1ccc(Cc2c(C(C)C)n[nH]c2O[C@@H]2O[C@H](CO)[C@@H](O)[C@H](O)[C@H]2O)cc1,–
75.9,CC(C)c1[nH]nc(O[C@@H]2O[C@H](CO)[C@@H](O)[C@H](O)[C@H]2O)c1Cc1ccccc1O,–
0.231,Cc1ccc(Cc2c(O[C@@H]3O[C@H](CO)[C@@H](O)[C@H](O)[C@H]3O)n[nH]c2C(C)C)cc1,–
6.01,Cc1ccc(Cc2c(O[C@@H]3O[C@H](CO)[C@@H](O)[C@H](O)[C@H]3O)n[nH]c2C(C)C)c(C)c1,"IC50 [1]: 67 nM; Activity [4]: Dose-dependent effect; remaining at 1 h, 50 µM [5]: 67%; solubility [6]: 3700 µg/mL; Activity [7]: Non-toxic; Activity [8]: 0.8 mg; remaining at 0.5 h, 50 µM [9]: 91%; IC50 [3]: 4.65 µM; Activity [10]: Non-toxic"
65.7,CC(C)c1[nH]nc(O[C@@H]2O[C@H](CO)[C@@H](O)[C@H](O)[C@H]2O)c1Cc1ccccc1C#N,–
4.14,CC(C)c1[nH]nc(O[C@@H]2O[C@H](CO)[C@@H](O)[C@H](O)[C@H]2O)c1Cc1ccc(F)cc1,–
5.98,Cc1cccc(Cc2c(O[C@@H]3O[C@H](CO)[C@@H](O)[C@H](O)[C@H]3O)n[nH]c2C(C)C)c1,–
0.154,OC[C@H]1O[C@@H](Oc2[nH]nc(C(F)(F)F)c2Cc2ccc(O)cc2)[C@H](O)[C@@H](O)[C@@H]1O,–
2.02,CC(C)c1[nH]nc(O[C@@H]2O[C@H](CO)[C@@H](O)[C@H](O)[C@H]2O)c1Cc1ccccc1,solubility [6]: 19000 µg/mL
0.377,COc1ccc(Cc2c(O[C@@H]3O[C@H](CO)[C@@H](O)[C@H](O)[C@H]3O)n[nH]c2C(C)C)cc1,–
74,CC(C)c1[nH]nc(O[C@@H]2O[C@H](CO)[C@@H](O)[C@H](O)[C@H]2O)c1Cc1ccccc1OCc1ccccc1,"IC50 [1]: 308 nM; remaining at 1 h, 50 µM [5]: 51%; solubility [6]: 240 µg/mL; Activity [8]: 0.4 mg; remaining at 0.5 h, 50 µM [9]: 71%; IC50 [3]: 100 µM"
14.1,CCc1ccccc1Cc1c(O[C@@H]2O[C@H](CO)[C@@H](O)[C@H](O)[C@H]2O)n[nH]c1C(C)C,–
204,COc1ccccc1Cc1c(O[C@@H]2O[C@H](CO)[C@@H](O)[C@H](O)[C@H]2O)n[nH]c1C(C)C,–
3.58,CC(C)c1[nH]nc(O[C@@H]2O[C@H](CO)[C@@H](O)[C@H](O)[C@H]2O)c1Cc1ccc(C#N)cc1,–
13.3,CC(C)c1[nH]nc(O[C@@H]2O[C@H](CO)[C@@H](O)[C@H](O)[C@H]2O)c1Cc1cccc(O)c1,–
0.285,CC(C)c1[nH]nc(O[C@@H]2O[C@H](CO)[C@@H](O)[C@H](O)[C@H]2O)c1Cc1ccc(O)cc1,–
